Bioassay records from PubChem.
Sampled rows, rich in hits. Any-hit rate of the full collection: about 1.5%.
EBI2 antag – blocks human EBI2 receptor beta-arrestin signaling | hit rate 0.81% among 360,000 | EBI2 beta-arrestin recruitment, luminescence, 7a,25-OHC stimulated | inhibition, % at 5 µM | P32249; in the data active means inhibition above about 38%;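 further: enzyme fragment complementation signal reports receptor beta-arrestin coupling in cells; 0% = agonist plus DMSO wells and 100% = wells without agonist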
APJ antag – antagonists of human APJ apelin receptor; P35414; CHO-K1 APJ beta-arrestin complementation, luminescence; inhibition, % at 20 µM; hit rate 0.32% among 330,000;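 active means inhibition above about 40% at 20 µM, limit read from the data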;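 further: cells challenged with 10 nM apelin-13 agonist together with compound; plate controls were apelin-13 plus DMSO wells for no effect and DMSO wells lacking apelin-13 for full effect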
APJ agonist – APJ receptor agonism; P35414; CHO-K1 APJ PathHunter beta-arrestin, luminescence; 0% DMSO wells, 100% apelin; activation, % at 20 µM; hit rate 0.11% among 330,000; AID 2520;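 active means activation more than six SD over the plate average, tested at 20 µM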;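 further: 0% = DMSO alone and 100% = apelin-13 at 10 nM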
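Assay system – PathHunter CHO-K1 APJ (AGTRL-1) beta-arrestin reporter cells · Compound – one dose, 20 µM compound, 1% DMSO · Timing – compound 90 min 25 °C, reagent 1 h · Measured by – luminescence from split beta-galactosidase complementation, Galacton Star/Emerald II substrate · Measure – beta-arrestin recruitment to APJ as agonist activity, luminescent signal · Benchmarks – DMSO vs Apelin-13 10 nM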
CCR6 antagonist – blocks CCL20-driven beta-arrestin recruitment at human CCR6. P51684. CHO-K1 CCR6 PathHunter beta-arrestin, luminescence, CCL20-stimulated. inhibition, % at 20 µM. hit rate 0.49% among 340,000;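 active means compounds whose inhibition of the agonist-driven luminescence signal at 20 µM reaches about 50%, limit read from the data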;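 further: cells stimulated with CCL20 at 14 nM final; plate controls were DMSO with CCL20 for no effect and DMSO without agonist for full effect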
CXCR6 inh – inhibitors of human CXCR6 receptor; O00574; CHO-K1 PathHunter CXCR6 beta-arrestin, luminescence; inhibition, % at 20 µM; hit rate 0.36% among 360,000; AID 602244; in the data active means inhibition above about 34%, passing the limit was not always enough;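 further: antagonist mode with CXCL16 agonist at 10 nM final; 0% = 10 nM CXCL16 with DMSO and 100% = unstimulated wells without agonist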
Target sequence (O00574 whole entry, looked up): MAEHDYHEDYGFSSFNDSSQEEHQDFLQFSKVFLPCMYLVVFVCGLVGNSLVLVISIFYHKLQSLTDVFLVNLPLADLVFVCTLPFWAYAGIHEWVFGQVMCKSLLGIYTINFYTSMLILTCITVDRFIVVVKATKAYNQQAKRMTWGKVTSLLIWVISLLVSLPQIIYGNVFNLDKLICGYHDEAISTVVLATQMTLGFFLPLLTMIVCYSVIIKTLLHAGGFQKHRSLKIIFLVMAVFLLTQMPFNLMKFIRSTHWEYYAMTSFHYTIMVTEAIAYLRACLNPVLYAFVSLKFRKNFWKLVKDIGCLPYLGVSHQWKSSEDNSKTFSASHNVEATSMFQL
EBI2 antag conf – confirmation of human EBI2 receptor antagonists | AID 651997 | shares compounds with EBI2 antag | hit rate 29% among 2,400 | EBI2 beta-arrestin luminescence, 7a,25-OHC antagonism | inhibition, % at 5 µM;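 active means inhibition of at least 50%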
EBI2 agonist – activates EBI2, counter-screen for EBI2 antagonists | 2,400 tested, under 10 active | shares compounds with EBI2 antag | activation, % at 5 µM | EBI2-expressing cells, agonist mode, luminescence, 60 min; 0% vehicle, 100% 7α,25-dihydroxycholesterol control;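 active means activation of at least 50%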
bGal cs – inhibits E. coli beta-galactosidase, counter-screen for EBI2 antagonists. shares compounds with EBI2 antag. purified beta-galactosidase, luminescent Galacton Star, 15 min. inhibition, % at 5 µM. hit rate 1% among 2,400;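 active means replicate-average signal at least 3 plate SD below neutral wells, shown as high inhibition, flagging enzyme-inhibiting false positives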;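 further: 0% = DMSO wells with enzyme and 100% = wells lacking enzyme; higher means stronger loss of beta-gal luminescence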
Numbers without * were called inactive; . = no result given.

SMILES	EBI2 antag	APJ antag	APJ agonist	CCR6 antagonist	CXCR6 inh	EBI2 antag conf	EBI2 agonist	bGal cs
Cc1ccc(Oc2nc3ccccn3c(=O)c2/C=C(\C#N)C(=O)Nc2c(C)n(C)n(-c3ccccc3)c2=O)c(C)c1	63*	-5	0	7	3	58*	2	3
COc1ccc(COC(=O)CNC(=O)C2CCCCC2)cc1F	-5	10	0	12	-4	.	.	.
O=C(/C=C/c1cccc(Cl)c1)N1CCC(Cc2ccccc2)CC1	70*	-2	-2	20	-6	51*	0	-21
O=C(NCCOc1ccccc1)C(c1ccccc1)c1ccccc1	53*	-17	-2	16	12	44	-1	-16
COc1ccc(-n2c(Cc3cccn3C)nnc2SCC(=O)N2CCCc3ccccc32)cc1	38*	11	-4	4	4	35	0	6
Cc1ccc(S(=O)(=O)N2CCOCC2)cc1NC(=O)c1ccc(F)cc1F	-8	4	-2	9	-4	.	.	.
CCCC(=O)Nc1cc2c(cc1C(=O)c1ccccc1)OCCO2	-5	18	0	12	8	.	.	.
COc1ccc(-c2c(-c3ccc4c(c3)OCO4)c3ccccc3n2C)cc1	7	.	.	9	2	.	.	.
CC(C)C[C@@H](CN)NC(=O)c1nc[nH]c1C(=O)N[C@@H](C)C(=O)CNC[C@H](C)NC(=O)c1nc[nH]c1C(=O)N[C@@H](CC(C)C)C(=O)O	-9	.	.	6	-2	.	.	.
Cc1ccc2oc(=O)c3cnn(CC(=O)N4CCCc5ccccc54)c3c2c1	53*	6	-1	4	7	22	0	-14
Cc1ccccc1OCCC(=O)N1CCN(S(=O)(=O)c2ccccc2F)CC1	25	14	4	-2	-1	.	.	.
COc1cc(/C=N/NC(=O)c2cccc([N+](=O)[O-])c2)ccc1OCc1ccccc1	30	-24	2	17	1	.	.	.
Cc1cccc(C)c1Cn1c(C)c(C(=O)NCCC#N)sc1=O	-1	.	.	.	2	.	.	.
Cc1ccccc1Oc1ccc2c(c1)[C@@H]1C[C@H](N(C)C(=O)c3ccco3)[C@H]([C@H](C)O)C(=O)N1CC2	4	.	.	.	0	.	.	.
Cc1cccc(N2CCN(C(=O)c3ccc4[nH]c(C)c(C)c4c3)CC2)c1C	69*	-2	-1	-20	-3	51*	0	-6
CC(C)(CN1CCCN(CC(C)(C)C(=O)O)C1=O)C(=O)O	-9	.	.	.	-7	.	.	.
Cc1ccc(C(=O)N2CCN(c3ccccn3)CC2)cc1	0	-12	-6	4	-8	.	.	.
CCN1CCN(C(=O)/C=C/c2ccc(OC)cc2)CC1	88*	3	2	5	-1	74*	2	7
N#Cc1c(NC(=O)c2ccc(-c3ccccc3[N+](=O)[O-])o2)sc2c1CCCC2	14	22	-1	37	31	.	.	.
Cc1cccc(C)c1NC(=O)C1(C)CN(S(C)(=O)=O)CC(=O)N1C1CC1 (configuration not stated)	4	.	.	.	.	.	.	.
COc1ccc(/C=N/n2cnn(Cc3ccccc3Cl)c2=S)cc1	49*	-11	0	15	10	45	-1	-11
O=C(Nc1c(Cl)cc2c(c1Cl)Cc1cc([N+](=O)[O-])ccc1-2)C(Cl)Cl	-13	.	.	4	-5	.	.	.
COc1ccc(OC)c(NC(=O)Nc2nc(C(N)c3ccccc3Cl)cs2)c1 (configuration not stated)	-1	.	.	.	-2	.	.	.
COCCCN(Cc1ccco1)C(=O)Cn1ncc2c(=O)oc3ccc(C)cc3c21	55*	-11	-1	11	-7	40	-1	-12
COc1ccc(/C=C/C(=O)N2CCN(c3ccccn3)CC2)cc1	93*	12	-1	5	-3	76*	-2	-8
SMILES	EBI2 antag	APJ antag	APJ agonist	CCR6 antagonist	CXCR6 inh	EBI2 antag conf	EBI2 agonist	bGal cs
CC(C)Nc1ncnc2c1ncn2[C@H]1CN(Cc2cccs2)C[C@@H](CO)O1	-1	.	.	.	1	.	.	.
CCc1ccc2oc(C(=O)N3CCN(c4ccccc4OC)CC3)cc(=O)c2c1	91*	4	-5	15	-5	84*	-1	-14
CC(C)(C)n1nnnc1C(c1cccs1)N(Cc1ccc(Cl)cc1)CC1CCCO1 (configuration not stated)	60*	5	-1	14	2	16	0	6
O=C(c1cc2c(s1)CCCC2)N1CCN(c2ccccc2)CC1	1	-2	-2	4	0	.	.	.
O=C1NC[C@@H](CCCCN2C[C@H](Cc3ccc(O)cc3)N(CCC3CCCCC3)C(=O)C2=O)N(CCC2CCCCC2)C1=O	2	.	.	.	5	.	.	.
Cc1ccc(Nc2ccc(N3CCN(c4ccc([N+](=O)[O-])cc4)CC3)nn2)cc1	8	5	0	7	5	.	.	.
Cc1ccc(CNC(=O)C2CCC(=O)N(CCc3ccc(Cl)cc3)C2)s1 (configuration not stated)	39	-10	-6	6	0	.	.	.
CCN(CC(=O)NCc1ccc(F)cc1)C(=O)/C=C/c1ccc(OC)cc1	62*	12	2	1	2	57*	0	8
Cc1c(C(=O)N2CCN(C(c3ccccc3)c3ccccc3)CC2)oc2ccccc12	87*	9	-4	18	-1	40	-1	-5
Cc1oc(C(C)(C)C)cc1C(=O)N1CCN(c2ncccc2C(F)(F)F)CC1	14	1	3	0	7	.	.	.
O=C(c1cc2ccccc2o1)N1CCN(Cc2nc3ccccc3s2)CC1	68*	.	.	.	-3	55*	0	-1
COc1cccc(C2=CC(=O)C[C@H](c3ccc(Cl)cc3)C2)c1OC	62*	-5	-5	14	10	41	0	12
CCOc1ccc(NC(=S)Nc2cc(-c3ccccc3)[nH]n2)cc1	42*	10	-3	0	-3	19	0	6
Cc1ccc(CNC(=O)c2ccc(S(=O)(=O)N3CCCCC3)cc2)cc1	64*	6	4	7	-2	27	2	2
COc1ccc(S(=O)(=O)Oc2ccc3ccccc3c2)cc1	-5	-8	-2	5	6	.	.	.
Cc1c(C(=O)NC2CC(C)(C)NC(C)(C)C2)oc2c(Cl)cccc12	-18	.	.	.	-6	.	.	.
Cc1ccc(Nc2ccc(C(=O)NCCc3ccccc3)cn2)cc1	83*	9	-2	7	-4	58*	-1	-9
S=C(NCC1CCCO1)N1CCN(c2nc(-c3ccc(Cl)cc3)cs2)CC1 (configuration not stated)	86*	-15	1	-15	-3	66*	2	5
